# Source: the M2OR odorant receptor database
# Substitutions are numbered along the chain they refer to.
# Tests used:
# Conditions in all cases: stereoisomer not certain
# OR5H2 = test system: T1, OR5H2
# T1 sequence (whole entry): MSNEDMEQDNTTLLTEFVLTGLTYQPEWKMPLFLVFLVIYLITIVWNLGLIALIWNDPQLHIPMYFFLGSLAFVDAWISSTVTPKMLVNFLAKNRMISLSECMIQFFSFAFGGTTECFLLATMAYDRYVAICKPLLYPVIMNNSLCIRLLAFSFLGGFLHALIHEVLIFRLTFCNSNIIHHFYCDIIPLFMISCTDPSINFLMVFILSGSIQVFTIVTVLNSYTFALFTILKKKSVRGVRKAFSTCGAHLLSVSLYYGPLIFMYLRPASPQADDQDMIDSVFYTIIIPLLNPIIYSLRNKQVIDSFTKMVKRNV
# Method in brief: (§1)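 Assay methods differ from source to source, frequently being transient luciferase assays in mammalian cell lines. For each receptor–molecule pair, the label responsive (active) applies when the original authors judged the measured signal statistically different from baseline, and non-responsive (inactive) applies otherwise.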
# OR5H6 (Homo sapiens) = target: T2, OR5H6 (Homo sapiens) (UniProt Q8NGV6)
# T2 sequence (whole entry): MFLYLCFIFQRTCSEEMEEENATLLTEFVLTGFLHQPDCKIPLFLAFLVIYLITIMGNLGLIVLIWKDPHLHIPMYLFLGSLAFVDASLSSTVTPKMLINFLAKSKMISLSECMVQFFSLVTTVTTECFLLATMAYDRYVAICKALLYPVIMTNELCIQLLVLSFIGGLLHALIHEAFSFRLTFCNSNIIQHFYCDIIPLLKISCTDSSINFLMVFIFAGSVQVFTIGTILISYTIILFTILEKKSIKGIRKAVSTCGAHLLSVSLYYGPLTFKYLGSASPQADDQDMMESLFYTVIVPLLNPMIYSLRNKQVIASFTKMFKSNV
# Method in brief: as §1
# OR5J2 (Homo sapiens) = target: T3, OR5J2 (Homo sapiens) (UniProt Q8NH18)
# T3 sequence (whole entry): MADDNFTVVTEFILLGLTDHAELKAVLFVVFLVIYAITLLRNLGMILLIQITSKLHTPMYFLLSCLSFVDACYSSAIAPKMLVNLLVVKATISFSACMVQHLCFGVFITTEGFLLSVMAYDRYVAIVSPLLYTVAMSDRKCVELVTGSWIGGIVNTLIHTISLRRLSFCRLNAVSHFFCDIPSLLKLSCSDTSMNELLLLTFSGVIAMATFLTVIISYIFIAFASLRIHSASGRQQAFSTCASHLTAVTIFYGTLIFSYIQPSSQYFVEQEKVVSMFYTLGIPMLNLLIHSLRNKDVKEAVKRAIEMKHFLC
# Method in brief: as §1
# OR5K1 (Homo sapiens) = target: T4, OR5K1 (Homo sapiens) (UniProt Q8NHB7)
# T4 sequence (whole entry): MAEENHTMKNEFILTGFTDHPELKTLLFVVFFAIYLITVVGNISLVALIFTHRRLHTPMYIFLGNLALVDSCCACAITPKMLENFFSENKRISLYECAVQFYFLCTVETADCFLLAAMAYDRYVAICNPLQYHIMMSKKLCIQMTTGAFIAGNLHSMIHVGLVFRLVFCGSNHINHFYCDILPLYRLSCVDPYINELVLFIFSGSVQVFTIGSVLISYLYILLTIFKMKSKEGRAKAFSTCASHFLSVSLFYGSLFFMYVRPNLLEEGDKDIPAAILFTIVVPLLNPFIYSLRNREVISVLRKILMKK
# Method in brief: as §1
# OR5K2 (Homo sapiens) = target: T5, OR5K2 (Homo sapiens) (UniProt Q8NHB8)
# T5 sequence (whole entry): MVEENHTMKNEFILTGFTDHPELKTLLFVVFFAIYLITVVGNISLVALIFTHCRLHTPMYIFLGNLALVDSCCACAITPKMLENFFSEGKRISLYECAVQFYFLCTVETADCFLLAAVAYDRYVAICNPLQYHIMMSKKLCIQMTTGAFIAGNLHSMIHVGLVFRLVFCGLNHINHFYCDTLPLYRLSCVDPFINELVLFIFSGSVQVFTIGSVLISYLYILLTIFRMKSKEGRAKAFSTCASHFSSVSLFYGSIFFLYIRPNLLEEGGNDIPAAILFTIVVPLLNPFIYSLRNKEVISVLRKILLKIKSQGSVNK
# Method in brief: as §1
# OR5H1 = test system: T6, OR5H1
# T6 sequence (whole entry): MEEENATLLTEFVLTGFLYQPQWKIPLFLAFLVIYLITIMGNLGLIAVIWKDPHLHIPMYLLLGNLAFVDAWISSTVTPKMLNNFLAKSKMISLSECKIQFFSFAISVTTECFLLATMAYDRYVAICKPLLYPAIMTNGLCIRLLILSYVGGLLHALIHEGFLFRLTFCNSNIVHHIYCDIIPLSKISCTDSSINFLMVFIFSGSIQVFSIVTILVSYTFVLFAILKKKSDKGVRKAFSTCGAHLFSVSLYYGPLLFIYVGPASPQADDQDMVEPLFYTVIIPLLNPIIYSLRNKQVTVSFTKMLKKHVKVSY
# Method in brief: as §1
# OR5I1 (Homo sapiens) = target: T7, OR5I1 (Homo sapiens) (UniProt Q13606)
# T7 sequence (whole entry): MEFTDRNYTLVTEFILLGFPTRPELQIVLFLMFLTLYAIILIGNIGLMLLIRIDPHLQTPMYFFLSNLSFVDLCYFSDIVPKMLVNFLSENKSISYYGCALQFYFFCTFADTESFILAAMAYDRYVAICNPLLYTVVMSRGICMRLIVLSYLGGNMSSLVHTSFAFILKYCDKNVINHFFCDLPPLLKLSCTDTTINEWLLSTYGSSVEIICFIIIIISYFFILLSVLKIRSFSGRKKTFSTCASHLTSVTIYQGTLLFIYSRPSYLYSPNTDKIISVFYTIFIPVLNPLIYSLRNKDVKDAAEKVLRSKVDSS
# Method in brief: as §1
# OR5K2 L197M = test system: T8, OR5K2 L197M
# T8 sequence (whole entry): T5 sequence (whole entry) with L197M
# Method in brief: as §1
# OR5K1 F62L = test system: OR5K1 F62L
# OR5K1 F62L, sequence (as listed by the source, stated change not applied): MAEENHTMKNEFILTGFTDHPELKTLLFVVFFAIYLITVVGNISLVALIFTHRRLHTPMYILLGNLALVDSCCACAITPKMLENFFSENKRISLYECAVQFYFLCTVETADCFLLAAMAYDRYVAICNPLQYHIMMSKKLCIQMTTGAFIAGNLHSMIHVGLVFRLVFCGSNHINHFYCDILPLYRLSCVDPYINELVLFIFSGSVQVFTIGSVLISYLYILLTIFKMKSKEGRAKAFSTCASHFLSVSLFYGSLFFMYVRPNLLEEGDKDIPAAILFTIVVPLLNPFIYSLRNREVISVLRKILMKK
# Method in brief: as §1
smiles,measurement,setting,value
CCCCC(S)C(C)CO (stereo not drawn),odorant receptor agonist call,OR5H2,inactive
same,odorant receptor agonist call,OR5H6 (Homo sapiens),inactive
same,odorant receptor agonist call,OR5J2 (Homo sapiens),inactive
same,odorant receptor agonist call,OR5K1 (Homo sapiens),inactive
same,odorant receptor agonist call,OR5K2 (Homo sapiens),inactive
CSSc1ccoc1C,odorant receptor agonist call,OR5K1 (Homo sapiens),inactive
CCCCCC(S)C(C)CO (stereo not drawn),odorant receptor agonist call,OR5H2,inactive
same,odorant receptor agonist call,OR5H6 (Homo sapiens),inactive
same,odorant receptor agonist call,OR5J2 (Homo sapiens),inactive
same,odorant receptor agonist call,OR5K1 (Homo sapiens),inactive
same,odorant receptor agonist call,OR5K2 (Homo sapiens),inactive
CC1=C(O)C(=O)OC1C (stereo not drawn),odorant receptor agonist call,OR5H1,inactive
same,odorant receptor agonist call,OR5H2,inactive
same,odorant receptor agonist call,OR5H6 (Homo sapiens),inactive
same,odorant receptor agonist call,OR5I1 (Homo sapiens),inactive
same,odorant receptor agonist call,OR5J2 (Homo sapiens),inactive
same,odorant receptor agonist call,OR5K1 (Homo sapiens),inactive
same,odorant receptor agonist call,OR5K2 (Homo sapiens),inactive
same,odorant receptor agonist call,OR5K2 L197M,inactive
CCCC(S)CCOC(C)=O (stereo not drawn),odorant receptor agonist call,OR5H1,inactive
same,odorant receptor agonist call,OR5H2,inactive
same,odorant receptor agonist call,OR5H6 (Homo sapiens),inactive
same,odorant receptor agonist call,OR5I1 (Homo sapiens),inactive
same,odorant receptor agonist call,OR5J2 (Homo sapiens),inactive
same,odorant receptor agonist call,OR5K1 (Homo sapiens),inactive
same,odorant receptor agonist call,OR5K2 (Homo sapiens),inactive
same,odorant receptor agonist call,OR5K2 L197M,inactive
Cc1cnc(C)c(C)n1,odorant receptor agonist call,OR5H1,inactive
same,odorant receptor agonist call,OR5H2,inactive
same,odorant receptor agonist call,OR5H6 (Homo sapiens),inactive
same,odorant receptor agonist call,OR5I1 (Homo sapiens),inactive
same,odorant receptor agonist call,OR5J2 (Homo sapiens),inactive
same,odorant receptor agonist call,OR5K1 (Homo sapiens),active
same,odorant receptor agonist call,OR5K1 F62L,active
same,odorant receptor agonist call,OR5K2 (Homo sapiens),inactive
same,odorant receptor agonist call,OR5K2 L197M,inactive
CC(=O)OCCC(C)C,odorant receptor agonist call,OR5K1 (Homo sapiens),inactive
CCCCC(=O)OCC,odorant receptor agonist call,OR5K1 (Homo sapiens),inactive
CCc1nccnc1C,odorant receptor agonist call,OR5K1 (Homo sapiens),active
same,odorant receptor agonist call,OR5K2 (Homo sapiens),inactive
CCC(C)c1nccnc1OC (stereo not drawn),odorant receptor agonist call,OR5K1 (Homo sapiens),active
same,odorant receptor agonist call,OR5K2 (Homo sapiens),inactive
Cc1cnccn1,odorant receptor agonist call,OR5K1 (Homo sapiens),active
same,odorant receptor agonist call,OR5K2 (Homo sapiens),inactive
C=Cc1cnccn1,odorant receptor agonist call,OR5K1 (Homo sapiens),active
same,odorant receptor agonist call,OR5K2 (Homo sapiens),inactive
CC=CC(=O)C1=C(C)CCCC1(C)C,odorant receptor agonist call,OR5K1 (Homo sapiens),inactive
CCc1nccnc1CC,odorant receptor agonist call,OR5K1 (Homo sapiens),active
same,odorant receptor agonist call,OR5K2 (Homo sapiens),inactive
CCCCCC=CCCC=O,odorant receptor agonist call,OR5K1 (Homo sapiens),inactive
CC1=CCC(C(C)C)C=C1 (stereo not drawn),odorant receptor agonist call,OR5K1 (Homo sapiens),inactive
CCCCCCCCC1CCC(=O)O1 (stereo not drawn),odorant receptor agonist call,OR5K1 (Homo sapiens),inactive
CCC(C)C=O (stereo not drawn),odorant receptor agonist call,OR5K1 (Homo sapiens),inactive
CCOC(C)=O,odorant receptor agonist call,OR5K1 (Homo sapiens),inactive
Cc1cnc(C)cn1,odorant receptor agonist call,OR5K1 (Homo sapiens),active
same,odorant receptor agonist call,OR5K2 (Homo sapiens),inactive
CC(=O)OCCc1ccccc1,odorant receptor agonist call,OR5K1 (Homo sapiens),inactive
C=Cc1ccc(O)c(OC)c1,odorant receptor agonist call,OR5K1 (Homo sapiens),inactive
CCOC(=O)C(C)CC (stereo not drawn),odorant receptor agonist call,OR5K1 (Homo sapiens),inactive
CC1CCc2nccnc21 (stereo not drawn),odorant receptor agonist call,OR5K1 (Homo sapiens),active
same,odorant receptor agonist call,OR5K2 (Homo sapiens),inactive
CC(=O)c1nccnc1C,odorant receptor agonist call,OR5K1 (Homo sapiens),active
same,odorant receptor agonist call,OR5K2 (Homo sapiens),inactive
COc1nccnc1C(C)C,odorant receptor agonist call,OR5K1 (Homo sapiens),active
same,odorant receptor agonist call,OR5K2 (Homo sapiens),inactive
CCc1nccnc1OC,odorant receptor agonist call,OR5K1 (Homo sapiens),active
same,odorant receptor agonist call,OR5K2 (Homo sapiens),inactive
COc1cnccn1,odorant receptor agonist call,OR5K1 (Homo sapiens),active
same,odorant receptor agonist call,OR5K2 (Homo sapiens),inactive
Cc1ccc(O)cc1,odorant receptor agonist call,OR5K1 (Homo sapiens),inactive
CCCCCCCCC=CC=O,odorant receptor agonist call,OR5K1 (Homo sapiens),inactive
O=c1ccc2ccccc2o1,odorant receptor agonist call,OR5K1 (Homo sapiens),inactive
Cc1nccnc1C,odorant receptor agonist call,OR5K1 (Homo sapiens),active
same,odorant receptor agonist call,OR5K2 (Homo sapiens),inactive
CSCSC,odorant receptor agonist call,OR5K1 (Homo sapiens),inactive
CCC(C)CO (stereo not drawn),odorant receptor agonist call,OR5K1 (Homo sapiens),inactive
C=CC(=O)CCCCC,odorant receptor agonist call,OR5K1 (Homo sapiens),inactive
CC(C)=CC1CC(C)CCO1 (stereo not drawn),odorant receptor agonist call,OR5K1 (Homo sapiens),inactive
CCCCCCOC(C)=O,odorant receptor agonist call,OR5K1 (Homo sapiens),inactive
OCC=Cc1ccccc1,odorant receptor agonist call,OR5K1 (Homo sapiens),inactive
CC(=O)c1cnccn1,odorant receptor agonist call,OR5K1 (Homo sapiens),active
same,odorant receptor agonist call,OR5K2 (Homo sapiens),inactive
COc1nccnc1CC(C)C,odorant receptor agonist call,OR5K1 (Homo sapiens),active
same,odorant receptor agonist call,OR5K2 (Homo sapiens),inactive
CC=CC(=O)C(C)CC (stereo not drawn),odorant receptor agonist call,OR5K1 (Homo sapiens),inactive
CCOC(=O)c1ccccc1,odorant receptor agonist call,OR5K1 (Homo sapiens),inactive
C=C1CCC2(C(C)C)CC12 (stereo not drawn),odorant receptor agonist call,OR5K1 (Homo sapiens),inactive
CCc1ncc(C)nc1CC,odorant receptor agonist call,OR5K1 (Homo sapiens),active
same,odorant receptor agonist call,OR5K2 (Homo sapiens),inactive
Cc1cncc(C)n1,odorant receptor agonist call,OR5K1 (Homo sapiens),active
same,odorant receptor agonist call,OR5K2 (Homo sapiens),inactive
CCc1nccnc1C(C)=O,odorant receptor agonist call,OR5K1 (Homo sapiens),active
same,odorant receptor agonist call,OR5K2 (Homo sapiens),inactive
